hERG rescue – hERG (human) protection from proarrhythmic block; CHO-hERG, FluxOR thallium flux, dofetilide IC70 present; activation (rescue from dofetilide block), less the hit threshold, % at 10 µM; 0.51% of 310,000 active; Q12809;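 active = activation above the mean of controls blocked by dofetilide plus 5 SD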;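 also: thallium influx through hERG after potassium depolarization seen as dye fluorescence rise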
KCNQ1 act – potentiators or activators of human KCNQ1 potassium channel | P51787 | CHO-K1 KCNQ1, thallium flux FluxOR fluorescence; hits give high values | B-score at 10 µM | 0.35% of 310,000 active | AID 2648;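 active = fluorescence ratio B-score, a plate-corrected score, at least three library SD, with initial intensity B-score within 5 SD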
Target sequence (P51787 whole entry, looked up): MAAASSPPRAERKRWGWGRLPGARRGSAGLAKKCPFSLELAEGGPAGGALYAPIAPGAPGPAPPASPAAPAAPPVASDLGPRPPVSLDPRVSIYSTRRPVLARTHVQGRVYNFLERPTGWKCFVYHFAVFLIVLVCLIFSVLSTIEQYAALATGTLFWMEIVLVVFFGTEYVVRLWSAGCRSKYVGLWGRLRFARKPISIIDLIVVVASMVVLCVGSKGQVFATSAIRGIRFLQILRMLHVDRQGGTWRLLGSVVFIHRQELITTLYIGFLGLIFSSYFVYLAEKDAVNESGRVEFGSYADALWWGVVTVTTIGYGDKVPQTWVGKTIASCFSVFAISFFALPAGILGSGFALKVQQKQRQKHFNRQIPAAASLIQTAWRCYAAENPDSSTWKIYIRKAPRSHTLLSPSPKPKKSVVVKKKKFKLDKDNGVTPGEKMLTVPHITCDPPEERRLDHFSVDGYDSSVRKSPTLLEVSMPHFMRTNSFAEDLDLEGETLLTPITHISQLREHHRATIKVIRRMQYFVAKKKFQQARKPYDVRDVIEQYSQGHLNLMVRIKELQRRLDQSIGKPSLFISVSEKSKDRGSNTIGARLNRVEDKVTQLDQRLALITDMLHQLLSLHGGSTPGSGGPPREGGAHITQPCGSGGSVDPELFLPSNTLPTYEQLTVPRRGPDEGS
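Assay system: CHO-K1 cells stably expressing KCNQ1. Medium: assay buffer for compound exposure, DMSO matched across wells. Timing: 37 °C overnight plating, 90-min dark dye load, 20-min compound pretreatment. Signal: kinetic FluxOR fluorescence, 10 s baseline plus 110 s post-stimulus.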
Cl transport mod – KCC2 (human) Cl- transport modulation; B-score of Tl+ flux slope (higher = more flux/activation; lower = inhibition) at 10 µM; KCC2 cells, thallium flux FluoZin-2 fluorescence; AID 1456; 2.2% of 190,000 active; Q9H2X9;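 active = thallium flux slope and its plate-corrected score both differing from the plate sample mean at a set confidence after two filtering rounds, in either direction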;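 also: slope of fluorescence scaled to starting intensity during 10 to 20 s after thallium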
KCNK9 block – human KCNK9 channel inhibition; HEK293 KCNK9, FluxOR thallium flux fluorescence; hits give low values; B-score at 10 µM; 1.2% of 310,000 active;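 active = ratio B-score over 3 SD below the library mean, with starting fluorescence within 5 SD of its mean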;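 also: negative B-score means less thallium flux so channel inhibition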
KCNQ1 inh – inhibitors of human KCNQ1 potassium channel | AID 2642 | B-score at 10 µM | CHO-K1 KCNQ1, FluxOR thallium flux fluorescence; hits give high values | 1.3% of 310,000 active;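 active = compounds whose thallium flux B-score, printed positive for inhibition, exceeds three library SD while starting fluorescence stays within three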;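 also: channel opened by potassium depolarization with thallium stimulus after 20 min compound exposure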
KCNK3 block – human KCNK3 channel inhibition, primary screen; 0.84% of 340,000 active; B-score at 10 µM; AID 602410; CHO-KCNK3 thallium flux, FluxOR fluorescence; hits give low values; O14649;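 active = B-score under library mean minus 4 SD, starting fluorescence ratio at most library mean plus 5 SD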;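 also: more negative B-score means stronger inhibition of thallium flux through KCNK3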
KCNQ1 block val – confirmation of human KCNQ1 potassium channel inhibitors; AID 588353; shares compounds with KCNQ1 inh; 93% of 1,600 active; KCNQ1 cell line, FluxOR thallium flux fluorescence; inhibition, % at 10 µM;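 active = primary screen active, with duplicate mean exceeding buffer control mean plus 3 SD of buffer wells, cut at about 28% in these data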
CHO KCNQ1 ctr – activity in parental CHO cells lacking KCNQ1. 21% of 1,600 active. parental CHO-K1, FluxOR thallium flux fluorescence ratio; hits give low values; zero means no signal rise above baseline. fluorescence ratio (Tl flux) at 10 µM. AID 588366. shares compounds with KCNQ1 inh;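 active = mean of duplicate thallium-flux fluorescence ratios in parental host cells more than 5 SD below the buffer control mean, cut at about 0.38 in these data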;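 also: ratio is peak minus minimum fluorescence divided by baseline fluorescence; actives read low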
KCNQ1 ephys val – confirmation of human KCNQ1 potassium channel inhibitors by electrophysiology | shares compounds with KCNQ1 inh | KCNQ1-CHO cells, automated patch clamp current | calls only at 10 µM | 20% of 490 active | AID 624120;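 active = KCNQ1 current drop exceeding 3 SD of negative control wells, seen in both duplicate runs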;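 also: steady state current during a 2 s step from -80 to +40 mV; negative values mean current inhibition and positive values mean potentiation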
KCNQ2 spec – rat KCNQ2 inhibition in KCNQ1 inhibitor specificity screen | KCNQ2 cells, FluxOR thallium flux fluorescence | inhibition, % at 10 µM | AID 651746 | 71% of 1,600 active | shares compounds with KCNQ1 inh;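 active = mean percent inhibition of the KCNQ2 thallium signal more than 5 SD above the buffer-only control wells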;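 also: KCNQ2 expressed in CHO cells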
KCNQ1-KCNE1 inh – selectivity of KCNQ1 inhibitors: inhibition of human KCNQ1/KCNE1 channel; shares compounds with KCNQ1 inh; KCNQ1/KCNE1 cells, FluxOR thallium flux fluorescence; inhibition, % at 10 µM; 77% of 1,600 active; AID 652147;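 active = mean percent inhibition of duplicate wells above the buffer-only control mean plus 3 SD of those controls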
KCNK9 inh conf – human KCNK9 inhibitor confirmation; inhibition, % at 10 µM; shares compounds with KCNK9 block; 43% of 4,900 active; HEK293 KCNK9 cells, FluxOR thallium flux fluorescence;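 active = thallium signal inhibited by more than 5 SD of the compound-free buffer control wells, on both duplicate plates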
Kir2-1 spec – tests whether KCNK9 modulators also affect mouse Kir2.1; 4% of 4,900 active; inhibition, % at 10 µM; AID 492993; shares compounds with KCNK9 block; Kir2.1 cells, FluxOR thallium flux fluorescence;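 active = thallium signal drop more than 5 SD beyond the mean of the no-compound control wells, seen in both duplicate plates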;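 also: signal is fluorescence rise after thallium addition divided by baseline fluorescence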
HEK293 Tl ctr – second counter-screen for KCNK9 modulators: effect in non-induced cells. shares compounds with KCNK9 block. non-induced KCNK9-HEK293, FluxOR thallium flux. inhibition, % at 10 µM. 40% of 4,900 active;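 active = thallium signal drop beyond 5 SD of the untreated control mean, on both duplicate plates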
KCNK3 inh conf – confirmation of human KCNK3 two-pore domain potassium channel inhibitors | shares compounds with KCNK3 block | CHO-KCNK3 thallium flux, FluxOR fluorescence; 0% buffer, 100% carvedilol maximal block | ratio percent of control, % at 10 µM | 99% of 2,400 active | AID 651638;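 active = ratio percent of control, averaged over triplicates, above buffer control mean plus 5 SD, cut at about 64% in these data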;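 also: ratio is the fluorescence rise from min to max over baseline after thallium stimulus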
KCNK3 uninduced – activity in cells without induced KCNK3 expression; shares compounds with KCNK3 block; non-induced KCNK3 parental cells, FluxOR thallium flux; hits give low values; thallium flux ratio (lower = more inhibition) at 10 µM; AID 651747; 40% of 2,400 active;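 active = thallium flux ratio, averaged over three wells, more than 5 SD below the buffer control mean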;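 also: host cells are CHO cells without KCNK3 induction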
Large screens that a line does not name were inactive (follow-up assays come after a bar, where shown). This is a sample that favours compounds with a hit; in the whole collection about 4.1% have one here.

Cc1ccc(N(C)C(=O)Oc2ccc(C(=O)c3ccc(Cl)cc3)cc2)cc1	none
Cn1cc(C=C(C#N)C#N)c2ccccc21	KCNK9 block -8.35 | KCNK9 inh conf inactive | Kir2-1 spec inactive | HEK293 Tl ctr 52.5%
COC(=O)C1=C(c2ccc(S(C)(=O)=O)cc2)C[C@@H]2CC[C@H]1N2C(=O)N1CCC(O)CC1	none (no result: Cl transport mod)
CCN(CC)c1ccc(CC2C(=O)N(C)C(=O)N(C)C2=O)cc1	none | KCNK9 inh conf inactive | Kir2-1 spec inactive | HEK293 Tl ctr inactive
Cc1cccc(CN2CCCN(Cc3ccc(Cl)cc3)S2(=O)=O)c1	none (no result: Cl transport mod)
CCCCC/C(=N\O)c1c[nH]c2ccccc12	KCNK9 block -12.5 | KCNK9 inh conf 56.5% | Kir2-1 spec inactive | HEK293 Tl ctr 25.0%
CC12CC(=O)C3C(CCC4CC(=O)C=CC43C)C1CCC2=O (centres undefined)	none (no result: hERG rescue, KCNQ1 act, Cl transport mod, KCNK9 block, KCNQ1 inh)
Cc1ccc(S(=O)(=O)N2CCN(C(=O)COC(=O)Cc3ccccc3)CC2)c(C)c1	none (no result: Cl transport mod)
Cc1ccccc1NS(=O)(=O)c1ccc(OCC(=O)N2CCN(C)CC2)cc1	none (no result: Cl transport mod) | KCNK9 inh conf inactive | Kir2-1 spec inactive | HEK293 Tl ctr inactive
O=C(c1cc(F)ccc1F)C1CCCN(CCCc2ccccc2)C1 (centres undefined)	none (no result: Cl transport mod)
CC(C)n1c(=O)c(C=Nc2ccc(F)cc2)c(O)n(Cc2ccco2)c1=O	none | KCNK9 inh conf inactive | Kir2-1 spec inactive | HEK293 Tl ctr inactive
CC(=NCCN1CCCCC1)c1c(O)n(-c2ccccc2)c(=O)[nH]c1=O	none | KCNK9 inh conf inactive | Kir2-1 spec inactive | HEK293 Tl ctr inactive
Cc1cccc(CN2CCCC(C(=O)c3cccc(OC(C)C)c3)C2)n1 (centres undefined)	none | KCNK9 inh conf inactive | Kir2-1 spec inactive | HEK293 Tl ctr inactive
CCOC(=O)c1cc2c(cn1)[C@@H](CCO)NC2	none (no result: hERG rescue, KCNQ1 act, Cl transport mod, KCNK9 block, KCNQ1 inh)
CC(=O)Nc1cc(C(=O)N2CCC3(CC2)OCCO3)ccc1S(=O)(=O)c1ccc(C)cc1	none (no result: Cl transport mod)
Cc1ccc(CN2CCCN(Cc3ccc(C)cc3)S2(=O)=O)cc1	none (no result: Cl transport mod) | KCNK9 inh conf inactive | Kir2-1 spec inactive | HEK293 Tl ctr inactive
O=C1C=CC(=O)C2C1C1(Cl)C(Cl)=C(Cl)C2(Cl)C1(Cl)Cl (centres undefined)	none (no result: hERG rescue, KCNQ1 act, Cl transport mod, KCNK9 block, KCNQ1 inh)
COc1cccc(C(=O)C2CCCN(Cc3cnn(C(C)C)c3)C2)c1 (centres undefined)	none (no result: Cl transport mod)
O=c1[nH]c(=S)n(CCC2=CCCCC2)c(O)c1/C=N/Nc1ccccc1	none | KCNK9 inh conf inactive | Kir2-1 spec inactive | HEK293 Tl ctr 25%
CCNC(=O)NNC(=O)C1CC(c2cccnc2)=NO1 (centres undefined)	none
CC(=O)C1C(N2CC2)CC2C3CC=C4CC(O)CCC4(C)C3CCC21C (centres undefined)	none (no result: hERG rescue, KCNQ1 act, Cl transport mod, KCNK9 block, KCNQ1 inh)
CCCCC/C(=N/O)c1c(C)[nH]c2ccccc12	none
Cc1noc(C)c1CSCC(=O)Nc1ccc(C#N)c(Cl)c1	none (no result: hERG rescue, KCNQ1 act, Cl transport mod, KCNK9 block, KCNQ1 inh)
COc1cccc(C(=O)C2CCCN(Cc3ccc(F)cc3)C2)c1 (centres undefined)	none (no result: Cl transport mod) | KCNK9 inh conf inactive | Kir2-1 spec inactive | HEK293 Tl ctr inactive
O=C(CCN1CC1)OCCOC(=O)CCN1CC1	none (no result: hERG rescue, KCNQ1 act, Cl transport mod, KCNK9 block, KCNQ1 inh)
N=C1c2ccccc2CN1c1ncccn1	none
COc1cc(CN=C(C)c2c(O)n(C3CCCCC3)c(=O)[nH]c2=O)cc(OC)c1	KCNQ1 inh 6 | KCNQ1 block val inactive | CHO KCNQ1 ctr inactive | KCNQ2 spec 80.3% | KCNQ1-KCNE1 inh inactive
Fc1ccc(C[n+]2c(-c3ccccc3)cc(-c3ccccc3)cc2-c2ccccc2)cc1	KCNK9 block -11, KCNQ1 inh 6 (no result: Cl transport mod, KCNK3 block) | KCNK9 inh conf 52% | Kir2-1 spec 68% | HEK293 Tl ctr inactive
Cc1ccc(/C=C2\C(=O)NC(=S)N(c3ccc(F)cc3)C2=O)o1	none (no result: Cl transport mod)
Clc1cnc(Oc2ccc(Oc3ncc(Cl)cc3Cl)cc2)c(Cl)c1	none | KCNK9 inh conf inactive | Kir2-1 spec inactive | HEK293 Tl ctr inactive
Cc1sc2ncnc(N3CCC(C(=O)Nc4ccc(C#N)c(Cl)c4)CC3)c2c1C	KCNQ1 inh 7, KCNK3 block -10.1 (no result: Cl transport mod) | KCNQ1 block val 132.0 | CHO KCNQ1 ctr inactive | KCNQ1 ephys val inactive | KCNQ2 spec 112.3% | KCNQ1-KCNE1 inh 155.5% | KCNK3 inh conf 131.0 | KCNK3 uninduced 0.147
O=C(N[C@H]1CP(=O)(Oc2ccccc2)O[C@H](COCc2ccccc2)[C@H]1O)C(Cl)(Cl)Cl (some centres undefined)	none
Oc1ccccc1-[n+]1c(-c2ccccc2)cc(-c2ccccc2)c(O)c1-c1ccccc1	KCNK9 block -8.4 (no result: Cl transport mod) | KCNK9 inh conf inactive | Kir2-1 spec inactive | HEK293 Tl ctr inactive
O=C(c1ccccc1F)c1cn(Cc2ccccc2)c2ccccc12	KCNK9 block -7.46, KCNQ1 inh 6, KCNK3 block -9.43 (no result: Cl transport mod) | KCNQ1 block val 85.0 | CHO KCNQ1 ctr inactive | KCNQ2 spec 85.0% | KCNQ1-KCNE1 inh 130.5% | KCNK3 inh conf 113.0 | KCNK3 uninduced 0.158

Compound activity (PubChem BioAssay)
